Test results from ChEMBL document CHEMBL4325891 (Eur J Med Chem, 2019).
The source made the active and inactive calls. The rule behind the calls is not given here. Where a SMILES comes first, the peptide text is derived from it. The star is where a group is joined. Doxorubicin(Traut) = COc1cccc2c1C(=O)c1c(O)c3c(c(O)c1C2=O)C[C@@](O)(C(=O)CO)C[C@@H]3O[C@H]1C[C@H](NC(=N)CCCS*)[C@H](O)[C@H](C)O1; βAla = NCCC(=O)O

Legend:
CCRF-CEM [1] = experiment: Inhibition of cell proliferation in human CCRF-CEM cells at 5 uM after 72 hrs by MTT or MTS assay relative to control; type: functional
Summary of the method: (§1)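 Seeding was 5000 cells/well for HEK-293, SKOV-3 and HT-1080, and 50,000 for CCRF-CEM, 24 h before dosing. CCRF-CEM was grown in RPMI and the others in EMEM with 10% FBS. Compounds were given at 5 μM for 24 or 72 h at 37 °C, with water/0.025% DMSO as negative control. Adherent lines received fresh medium before adding MTT (595 nm) or MTS (490 nm). Background-corrected OD is expressed as percent of control; triplicate runs.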

[2] = Inhibition of cell proliferation in HEK293 cells at 5 uM after 24 hrs by MTT or MTS assay relative to control; type: cell-based; conditions: human
SK-OV-3 [3] = experiment: Inhibition of cell proliferation in human SKOV3 cells at 5 uM after 24 hrs by MTT or MTS assay relative to control; type: functional; conditions: SK-OV-3, 24 h
HT-1080 [4] = experiment: Inhibition of cell proliferation in human HT1080 cells at 5 uM after 72 hrs by MTT or MTS assay relative to control; type: functional; conditions: for inhibition at 5 µM: HT-1080, 72 h
C2C12 [5] = experiment: Induction of FeCl2-mediated ROS generation in mouse C2C12 cells at 0.5 uM after 72 hrs by H2DCFDA staining based flow cytometry relative to control; type: cell-based; conditions: c2c12, 72 h
Summary of the method: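 C2C12 cells were seeded in DMEM with 10% FBS and cultured 24 h. They were then incubated 72 h in serum-free DMEM with 10 μM Fe²⁺ (FeCl₂), with or without compound at 0.5 μM. Cells were harvested and stained with 10 μM H₂DCFDA in HBSS for 30 min at 37 °C before flow cytometry. The mean signal of 5000 cells is expressed as fold of control; experiments were done twice.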

C2C12 [6] = experiment: Induction of ROS generation in mouse C2C12 cells at 0.5 uM after 72 hrs by H2DCFDA staining based flow cytometry relative to control; type: cell-based; conditions: c2c12, 72 h
[7] = Drug uptake in human HT1080 cells nucleus at 5 uM after 1 to 24 hrs by DAPI staining based fluorescence microscopic method; type: ADME, subcellular; conditions: ht-1080, 5 µM
Summary of the method: (§2)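 1×10^4 cells per chamber were allowed to attach and then cultured overnight. Compounds were added at 5 μM final in fresh medium for 1 h or 24 h, with untreated cells as control. Cells were then washed with DPBS and fixed in 4% paraformaldehyde for 30 min.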

[8] = Drug uptake in human MCF7 cells nucleus at 5 uM after 1 to 24 hrs by DAPI staining based fluorescence microscopic method; type: ADME, subcellular; conditions: mcf7, 5 µM; summary of the method: as §2
[9] = Cytotoxicity against mouse C2C12 cells assessed as cell viability at 5 uM after 72 hrs by MTT assay relative to control; type: cell-based; conditions: read-out: Activity
Summary of the method: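 C2C12 mouse myoblasts grown in DMEM with 10% FBS, seeded at 10,000 cells/well 24 h before dosing. Compound exposure for 72 h at 37 °C, then MTT read-out. Viability expressed relative to untreated control, set at 100%. Run in triplicate.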

CCRF-CEM [10] = experiment: Inhibition of cell proliferation in human CCRF-CEM cells at 5 uM after 24 hrs by MTT or MTS assay relative to control; type: functional; summary of the method: as §1
[11] = Drug uptake in human HT1080 cells at 5 uM after 3 hrs by flow cytometry; type: ADME, cell-based; conditions: ht-1080, 3 h
Summary of the method: (§3)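 Adherent cells were plated at 5×10^4 per well in serum-free medium and left overnight, then exposed to 5 μM compound for 3 h at 37 °C, with untreated cells as control. Cells were washed with DPBS, trypsinised for 5 min and washed twice. Flow cytometry read the Texas Red channel, giving the mean fluorescence of 10,000 cells, in triplicate.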

SK-OV-3 [12] = experiment: Inhibition of cell proliferation in human SKOV3 cells at 5 uM after 72 hrs by MTT or MTS assay relative to control; type: functional; conditions: SK-OV-3, 72 h
HT-1080 [13] = experiment: Inhibition of cell proliferation in human HT1080 cells at 5 uM after 24 hrs by MTT or MTS assay relative to control; type: functional; conditions: for inhibition at 5 µM: HT-1080, 24 h; summary of the method: as §1
[14] = Drug uptake in human SKOV3 cells at 5 uM after 3 hrs by flow cytometry; type: ADME, cell-based; conditions: sk-ov-3, 3 h; summary of the method: as §3
[15] = Drug uptake in human MDA-MB-468 cells nucleus at 5 uM after 1 to 24 hrs by DAPI staining based fluorescence microscopic method; type: ADME, subcellular; conditions: mda-mb-468, 5 µM; summary of the method: as §2
[16] = Drug uptake in human SKOV3 cells nucleus at 5 uM after 1 to 24 hrs by DAPI staining based fluorescence microscopic method; type: ADME, subcellular; conditions: sk-ov-3, 5 µM; summary of the method: as §2
[17] = Inhibition of cell proliferation in HEK293 cells at 5 uM after 72 hrs by MTT or MTS assay relative to control; type: cell-based; conditions: human; summary of the method: as §1
[18] = Drug uptake in human CCRF-CEM cells at 50 uM after 3 hrs by flow cytometry; type: ADME, cell-based
[19] = Drug uptake in HEK293 cells at 50 uM after 3 hrs by flow cytometry; type: ADME, cell-based; conditions: human, hek293, 3 h
[20] = Drug uptake in human HT1080 cells at 50 uM after 3 hrs by flow cytometry; type: ADME, cell-based; conditions: ht-1080, 3 h
[21] = Drug uptake in human SKOV3 cells at 50 uM after 3 hrs by flow cytometry; type: ADME, cell-based; conditions: sk-ov-3, 3 h

SMILES	inhibition at 5 µM (CCRF-CEM [1]) [%]	inhibition at 24 h, 5 µM [2] [%]	inhibition at 5 µM (SK-OV-3 [3]) [%]	fold change (FC) (C2C12 [6])	Drug uptake [7]	Drug uptake [8]	viability at 72 h, 5 µM [9] [%]	inhibition at 5 µM (CCRF-CEM [10]) [%]	inhibition at 5 µM (SK-OV-3 [12]) [%]	inhibition at 5 µM (HT-1080 [13]) [%]	Drug uptake [15]	Drug uptake [16]	inhibition at 72 h, 5 µM [17] [%]	inhibition at 5 µM (HT-1080 [4]) [%]	Drug uptake [20]	other results
COc1cccc2c1C(=O)c1c(O)c3c(c(O)c1C2=O)C[C@@](O)(C(=O)CO)C[C@@H]3O[C@H]1C[C@H](N)[C@H](O)[C@H](C)O1 [DOXORUBICIN]	69	57	66 to 76	1.09	Active	Active	28.6	45	51	66	Active	Active				inhibition (HT-1080 [4]): inactive; fold change (FC) (C2C12 [5]): 3.48; Drug uptake [11]: Active; Drug uptake [14]: Active
COc1cccc2c1C(=O)c1c(O)c3c(c(O)c1C2=O)C[C@@](O)(C(=O)CO)C[C@@H]3O[C@H]1C[C@H](NC(=N)CCCS)[C@H](O)[C@H](C)O1	73	61			Active	Active		48	42	62	Active	Active	64	68		
N=C(N)NCCC[C@@H]1NC(=O)[C@H](CS)NC(=O)[C@H](CCCNC(=N)N)NC(=O)[C@H](Cc2c[nH]c3ccccc23)NC(=O)[C@H](CCCNC(=N)N)NC(=O)[C@H](Cc2c[nH]c3ccccc23)NC(=O)[C@H](CCCCNC(=O)CCN)NC(=O)[C@H](Cc2c[nH]c3ccccc23)NC(=O)[C@H](CCCNC(=N)N)NC(=O)[C@H](Cc2c[nH]c3ccccc23)NC1=O (cyclo(CRWRWK(βAla)WRWR))																inhibition (CCRF-CEM [1]): inactive; inhibition (CCRF-CEM [10]): inactive; inhibition (HT-1080 [13]): inactive
COc1cccc2c1C(=O)c1c(O)c3c(c(O)c1C2=O)C[C@@](O)(C(=O)CO)C[C@@H]3O[C@H]1C[C@H](NC(=N)CCCSSc2ccccn2)[C@H](O)[C@H](C)O1	73	66	72		Active	Active		46	39	80	Active	Active	60	68	Active	Drug uptake [18]: Active; Drug uptake [19]: Active
COc1cccc2c1C(=O)c1c(O)c3c(c(O)c1C2=O)C[C@@](O)(C(=O)CO)C[C@@H]3O[C@H]1C[C@H](NC(=N)CCCSSC[C@@H]2NC(=O)[C@H](CCCNC(=N)N)NC(=O)[C@H](Cc3c[nH]c4ccccc34)NC(=O)[C@H](CCCNC(=N)N)NC(=O)[C@H](Cc3c[nH]c4ccccc34)NC(=O)[C@H](CCCCNC(=O)CCN)NC(=O)[C@H](Cc3c[nH]c4ccccc34)NC(=O)[C@H](CCCNC(=N)N)NC(=O)[C@H](Cc3c[nH]c4ccccc34)NC(=O)[C@H](CCCNC(=N)N)NC2=O)[C@H](O)[C@H](C)O1 (cyclo(C(Doxorubicin(Traut))RWRWK(βAla)WRWR))				1.05	Active	Active	71				Active	Active			Active	Drug uptake [21]: Active; Activity (C2C12 [5]): Non-Toxic
